Here are results for 8 compounds from ChEMBL document CHEMBL1151238, “New stilbene derivatives from Calligonum leucocladum” (2004).

In brackets after ≈: the same amount, converted by molar mass.

Common to all, as to format: functional
Assay [1] can be described thus: DPPH radical scavenging activity assessed as ratio of absorbance at 20 uM relative to L-cysteine. An outline of the steps: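 Test compound at 20 μM in ethanolic solution, mixed with ethanol, 50 mM MES buffer (pH 5.5) and 0.5 mM DPPH in ethanol. Decrease in absorbance at 517 nm read after 30 min. L-Cysteine served as reference. Value given as the ratio of absorbance between L-cysteine and test compound.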
(DPPH is a stable violet radical that fades when it is reduced.)

Assay [2] deals with Staphylococcus aureus. Briefly: Antimicrobial activity against methicillin-resistant Staphylococcus aureus 4 after 24 hrs. An outline of the steps:
(§1)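 Overnight 37 °C Mueller-Hinton broth cultures of clinical isolates or strain COL were diluted in 0.85% NaCl and spotted by inoculator at about 10⁶ cfu/mL. Plates were held 37 °C for 24 h. MIC was taken as the lowest concentration giving complete growth inhibition.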

The subject of assay [3] is Staphylococcus aureus. Nature of the assay: Antimicrobial activity against methicillin-resistant Staphylococcus aureus 12 after 24 hrs. An outline of the steps:
as §1

Assay [4] relates to Staphylococcus aureus. Briefly: Antimicrobial activity against methicillin-resistant Staphylococcus aureus 5 after 24 hrs. An outline of the steps: as §1
The subject of assay [5] is Staphylococcus aureus. Briefly: Antimicrobial activity against methicillin-resistant Staphylococcus aureus 2 after 24 hrs. An outline of the steps:
as §1

Assay [6] deals with Staphylococcus aureus. Briefly: Antimicrobial activity against methicillin-resistant Staphylococcus aureus 8 after 24 hrs. An outline of the steps:
as §1

Assay [7] deals with Staphylococcus aureus. Briefly: Antimicrobial activity against methicillin-resistant Staphylococcus aureus COL after 24 hrs. An outline of the steps: as §1
In assay [8] the test system is Staphylococcus aureus. Nature of the assay: Antimicrobial activity against methicillin-resistant Staphylococcus aureus 1 after 24 hrs. An outline of the steps: as §1

As usually defined, the MIC is the least concentration at which growth counts as inhibited. A high value points to a less susceptible organism.

Take `Oc1ccc(/C=C/c2cc(O)cc(O[C@@H]3OC[C@@H](O)[C@H](O)[C@H]3O)c2)cc1`: the Ratio in assay [1] came out at 0.42.
Take `O=C(OC[C@H]1O[C@@H](Oc2cc(O)cc(/C=C/c3ccc(O)cc3)c2)[C@H](O)[C@@H](O)[C@@H]1O)c1cc(O)c(O)c(O)c1`: the MIC against Staphylococcus aureus [2] is 125 mg/L (≈ 230 µM); against Staphylococcus aureus [3] it was 250 mg/L (≈ 461 µM); against Staphylococcus aureus [4], above 250 mg/L; against Staphylococcus aureus [5], 125 mg/L (≈ 230 µM); in the assay with Staphylococcus aureus [6] it was 125 mg/L (≈ 230 µM); in the assay with Staphylococcus aureus [7], above 250 mg/L. In the assay with Staphylococcus aureus [8], this compound returned an MIC of 125 mg/L (≈ 230 µM). The Ratio in assay [1] worked out at 1.3.
In the case of `OC[C@H]1O[C@@H](Oc2cc(O)cc(/C=C/c3ccc(O)cc3)c2)[C@H](O)[C@@H](O)[C@@H]1O`, the Ratio in assay [1] worked out at 0.54.
Regarding `Cc1onc(-c2ccccc2)c1C(=O)N[C@@H]1C(=O)N2[C@@H]1SC(C)(C)[C@@H]2C(=O)O` [OXACILLIN], the MIC against Staphylococcus aureus [2] worked out at 256 mg/L (≈ 638 µM); in the assay on Staphylococcus aureus [3] it was 512 mg/L (≈ 1280 µM); against Staphylococcus aureus [4], 256 mg/L (≈ 638 µM); in the assay on Staphylococcus aureus [5], 256 mg/L (≈ 638 µM); against Staphylococcus aureus [6] it was 256 mg/L (≈ 638 µM); in the assay on Staphylococcus aureus [7] it was 512 mg/L (≈ 1280 µM). It took 512 mg/L (≈ 1280 µM) to inhibit growth against Staphylococcus aureus [8] (MIC).
With `Oc1ccc(/C=C/c2cc(O)cc(O)c2)cc1` [RESVERATROL], the MIC in the assay on Staphylococcus aureus [2], in the assay with Staphylococcus aureus [3], against Staphylococcus aureus [4], with Staphylococcus aureus [5], against Staphylococcus aureus [6] and against Staphylococcus aureus [7] was above 250 mg/L each time. This compound returned an MIC against Staphylococcus aureus [8] above 250 mg/L. Also, the Ratio in assay [1] is 1.77.
Regarding `CC(=O)O[C@@H]1CO[C@@H](Oc2cc(O)cc(/C=C/c3ccc(O)cc3)c2)[C@H](O)[C@H]1O`, the Ratio in assay [1] stood at 0.2.
As for `Oc1cc(O)cc(/C=C/c2ccccc2)c1` [PINOSYLVIN], the MIC against Staphylococcus aureus [2] was above 250 mg/L; against Staphylococcus aureus [3], above 250 mg/L; with Staphylococcus aureus [4], 125 mg/L (≈ 589 µM); with Staphylococcus aureus [5], above 250 mg/L; in the assay on Staphylococcus aureus [6], above 250 mg/L; in the assay on Staphylococcus aureus [7], 125 mg/L (≈ 589 µM). In the assay with Staphylococcus aureus [8], the MIC is above 250 mg/L. Further, in assay [1], the Ratio came out at 0.52.
With `OC[C@H]1O[C@@H](Oc2cc(O)cc(/C=C/c3ccccc3)c2)[C@H](O)[C@@H](O)[C@@H]1O`, the Ratio in assay [1] was 0.14.
